In PMC4243704 (European journal of pharmaceutics and biopharmaceutics : …, 2013):
Like-named read-outs stand apart in the source and are kept apart here.

Assays:
[1] = Chemical stability in simulated gastric fluid; type: physicochemical; conditions: for SGF t1/2: SGF pH 1.2, 37 °C
How it was run: (§1)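 Incubated in simulated gastric fluid (pH 1.2) or simulated intestinal fluid at 37 °C. Remaining prodrug measured over time by reverse-phase C18 HPLC (0.1% TFA water/acetonitrile gradient). t1/2 estimated by linear regression of pseudo-first-order plots of prodrug concentration vs time.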

[2] = Chemical stability in simulated intestinal fluid; type: physicochemical; conditions: for SIF (pH 6.5) t1/2: 37 °C
How it was run: as §1

[3] = Chemical stability in pH 7.4 phosphate buffer; type: physicochemical; conditions: for Buffer pH 7.4 t1/2: phosphate buffer pH 7.4, 37 °C
How it was run: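 Non-enzymatic hydrolysis in 10 mmol/L phosphate buffer pH 7.4, triplicate wells, 37 °C up to 120 min. Aliquots quenched in acetonitrile with 0.1% TFA, filtered, and run on reverse-phase C18 HPLC (TFA water/acetonitrile gradient). t1/2 from linear regression of pseudo-first-order plots of prodrug concentration vs time.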

[4] = Enzymatic stability in Caco-2 cell homogenates; type: in vitro ADME; conditions: for Caco-2 cell homogenates t1/2: 500 μg/mL protein, 37 °C; for Stability in cell homogenate, D-prodrug relative to L-prodrug: Caco-2 cell homogenates (assigned from Table 2 ratios)
Microsomal stability = type: in vitro ADME, human; conditions: for Human liver microsome t1/2: 500 μg/mL microsomal protein, NADPH, 37 °C
Thymidine phosphorylase = molecular target: T1, Thymidine phosphorylase (Homo sapiens, UniProt P19971); assay: Stability toward thymidine phosphorylase; type: in vitro ADME
T1 sequence (P19971 11-482): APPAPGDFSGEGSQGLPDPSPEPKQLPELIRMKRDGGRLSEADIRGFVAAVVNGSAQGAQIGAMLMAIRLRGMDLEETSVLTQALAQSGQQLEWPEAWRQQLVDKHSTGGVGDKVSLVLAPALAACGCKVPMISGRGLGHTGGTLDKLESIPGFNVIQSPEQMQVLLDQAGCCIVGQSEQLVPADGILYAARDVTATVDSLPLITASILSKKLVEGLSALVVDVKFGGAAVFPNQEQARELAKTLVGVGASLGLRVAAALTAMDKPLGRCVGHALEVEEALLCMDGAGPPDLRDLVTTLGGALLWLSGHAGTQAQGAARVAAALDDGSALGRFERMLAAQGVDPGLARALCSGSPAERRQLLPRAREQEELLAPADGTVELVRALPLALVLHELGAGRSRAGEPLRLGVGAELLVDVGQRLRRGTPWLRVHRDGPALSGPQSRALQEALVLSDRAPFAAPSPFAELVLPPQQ

[5] = Enzymatic stability in AsPC-1 cell homogenates; type: in vitro ADME; conditions: for AsPC-1 cell homogenates t1/2: 500 μg/mL protein, 37 °C; for Stability in cell homogenate, D-prodrug relative to L-prodrug: AsPC-1 cell homogenates (assigned from Table 2 ratios)
Caco-2 cells = assay: Uptake study in Caco-2 cells; type: cell-based; conditions: for Cytosine (%) of species found in cells / Gemcitabine (%) of species found in cells / Prodrug (%) of species found in cells: Caco-2 uptake without Gly-Pro, 1 h
AsPC-1 cells [6] = assay: Uptake study in AsPC-1 cells; type: cell-based; conditions: for Cytosine (%) of species found in cells / Gemcitabine (%) of species found in cells / Prodrug (%) of species found in cells: AsPC-1 uptake, 100 μM, 1 h; for Uptake amount, D-prodrug relative to L-prodrug (higher): 100 μM drug solution
AsPC-1 cells [7] = assay: Cell proliferation assay; type: cell-based
How it was run: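 AsPC-1 cells seeded at 125,000/well and grown 24 h in RPMI-1640 + 10% FBS, then washed with pH 6.0 uptake buffer. Test compound 2-fold serially diluted (5 to 0.078 mmol/L) in that buffer and applied for 2 h at 37 °C; buffer alone served as 100% viability. After washing, 24 h recovery in medium. XTT/phenazine methosulfate read at 450 nm; GI50 from nonlinear fitting.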

mouse jejunum = assay: In situ single-pass intestinal perfusion in mice
[8] = for Concentration in plasma, D-prodrug relative to L-prodrug (higher): mouse plasma after in situ perfusion, prodrug plus metabolites
[9] = Caco-2 cell monolayer permeability, apical-to-basolateral; type: in vitro ADME; conditions: human, Caco-2
How it was run: (§2)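 Caco-2 cells grown 21–24 days on collagen-coated PTFE inserts, TEER 550–600 Ω cm2. Apical MES (pH 6.0) and basolateral HEPES (pH 7.4) buffers, preincubated 15 min at 37 °C. 0.1 mM test compound in apical MES, ±10 mM Gly-Pro. Receiver sampled at 15–120 min at 37 °C with buffer replacement. Samples acidified with 0.1% TFA and analysed by HPLC.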

Caco-2 monolayer = assay: as above; type: in vitro ADME
How it was run: as §2

[10] = In situ single-pass intestinal perfusion in mice; conditions: female, BALB/c, mouse, other: in situ single-pass intestinal (jejunal) perfusion, pH 6
[11] = read-out: GI50 AsPC-1, 2 h exposure at pH 6.0, 24 h recovery, XTT

5′-L-Valyl-gemcitabine
SGF t1/2 [1]: >120 min
SIF (pH 6.5) t1/2 [2]: >120 min
Buffer pH 7.4 t1/2 [3]: >120 min
Caco-2 cell homogenates t1/2 [4]: 19.5 ± 1.9 min
Human liver microsome t1/2 (Microsomal stability): 27.8 ± 13.6 min
Thymidine phosphorylase t1/2 (Thymidine phosphorylase): >120 min
AsPC-1 cell homogenates t1/2 [5]: 13.8 ± 3.3 min
Cytosine (%) of species found in cells (Caco-2 cells): 0%
Gemcitabine (%) of species found in cells (Caco-2 cells): 15%
Prodrug (%) of species found in cells (Caco-2 cells): 85%
Cytosine (%) of species found in cells (AsPC-1 cells [6]): 20%
Gemcitabine (%) of species found in cells (AsPC-1 cells [6]): 11%
Prodrug (%) of species found in cells (AsPC-1 cells [6]): 69%
GI50 (AsPC-1 cells [7]; [11]): 2 ± 0.8 mM
Membrane permeability, L-prodrug better than D-prodrug (mouse jejunum; mouse in situ perfusion): 87%

Nc1ccn([C@@H]2O[C@H](COC(=O)[C@H](N)Cc3ccccc3)[C@@H](O)C2(F)F)c(=O)n1 [5′-D-Phenylalanyl-gemcitabine]
SGF t1/2 [1]: >120 min
SIF (pH 6.5) t1/2 [2]: >120 min
Buffer pH 7.4 t1/2 [3]: >120 min
Caco-2 cell homogenates t1/2 [4]: 21.7 ± 0.2 min
Stability in cell homogenate, D-prodrug relative to L-prodrug [4]: 10.9 fold
Stability in human liver microsomes, D-prodrug relative to L-prodrug (Microsomal stability): 3.7 fold
Human liver microsome t1/2 (Microsomal stability): 6.6 ± 1.3 min
Thymidine phosphorylase t1/2 (Thymidine phosphorylase): >120 min
AsPC-1 cell homogenates t1/2 [5]: 63.9 ± 11.2 min
Stability in cell homogenate, D-prodrug relative to L-prodrug [5]: 9.4 fold
Uptake amount, D-prodrug lower than L-prodrug (Caco-2 cells; Caco-2 cells): 70%
Cytosine (%) of species found in cells (Caco-2 cells): 0%
Gemcitabine (%) of species found in cells (Caco-2 cells): 31%
Prodrug (%) of species found in cells (Caco-2 cells): 69%
Uptake amount, D-prodrug relative to L-prodrug (higher) (AsPC-1 cells [6]; AsPC-1 cells): 3.3 fold
Uptake enhancement relative to gemcitabine (AsPC-1 cells [6]; AsPC-1 cells, lower concentration (50 μM)): did not show the enhancement of uptake
Cytosine (%) of species found in cells (AsPC-1 cells [6]): 1%
Gemcitabine (%) of species found in cells (AsPC-1 cells [6]): 87%
Prodrug (%) of species found in cells (AsPC-1 cells [6]): 12%
GI50 (AsPC-1 cells [7]; [11]): 5.6 ± 1.1 mM
Concentration in plasma, D-prodrug relative to L-prodrug (higher) [8]: 2.0 fold

CC(C)[C@@H](N)C(=O)OC[C@H]1O[C@@H](n2ccc(N)nc2=O)C(F)(F)[C@@H]1O [5′-D-Valyl-gemcitabine]
SGF t1/2 [1]: >120 min
SIF (pH 6.5) t1/2 [2]: >120 min
Buffer pH 7.4 t1/2 [3]: >120 min
Caco-2 cell homogenates t1/2 [4]: 42.0 ± 17.5 min
Stability in cell homogenate, D-prodrug relative to L-prodrug [4]: 2.2 fold
Human liver microsome t1/2 (Microsomal stability): 19.5 ± 4.4 min
Thymidine phosphorylase t1/2 (Thymidine phosphorylase): >120 min
AsPC-1 cell homogenates t1/2 [5]: 87.2 ± 13.5 min
Stability in cell homogenate, D-prodrug relative to L-prodrug [5]: 6.3 fold
Uptake amount, D-prodrug lower than L-prodrug (Caco-2 cells; Caco-2 cells): 46%
Cytosine (%) of species found in cells (Caco-2 cells): 0%
Gemcitabine (%) of species found in cells (Caco-2 cells): 10%
Prodrug (%) of species found in cells (Caco-2 cells): 90%
Dose linearity of uptake (AsPC-1 cells [6]; AsPC-1 cells, 50 μM vs 100 μM): exhibited the dose linearity
Uptake amount, D-prodrug relative to L-prodrug (higher) (AsPC-1 cells [6]; AsPC-1 cells): 3.1 fold
Cytosine (%) of species found in cells (AsPC-1 cells [6]): 4%
Gemcitabine (%) of species found in cells (AsPC-1 cells [6]): 77%
Prodrug (%) of species found in cells (AsPC-1 cells [6]): 19%
GI50 (AsPC-1 cells [7]; [11]): 2.2 ± 0.9 mM
Prodrug concentration in blood ([8]; after in situ perfusion of mouse small intestine): highest
Concentration in plasma, D-prodrug relative to L-prodrug (higher) [8]: 2.3 fold

Nc1ccn([C@@H]2O[C@H](COC(=O)[C@@H](N)Cc3ccccc3)[C@@H](O)C2(F)F)c(=O)n1 [5′-L-Phenylalanyl-gemcitabine]
SGF t1/2 [1]: >120 min
SIF (pH 6.5) t1/2 [2]: >120 min
Buffer pH 7.4 t1/2 [3]: >120 min
Caco-2 cell homogenates t1/2 [4]: 2.0 ± 0.3 min
Human liver microsome t1/2 (Microsomal stability): 1.8 ± 0.2 min
Thymidine phosphorylase t1/2 (Thymidine phosphorylase): 31.9 ± 5.0 min
AsPC-1 cell homogenates t1/2 [5]: 6.8 ± 2.0 min
Cytosine (%) of species found in cells (Caco-2 cells): 0%
Gemcitabine (%) of species found in cells (Caco-2 cells): 18%
Prodrug (%) of species found in cells (Caco-2 cells): 82%
Cytosine (%) of species found in cells (AsPC-1 cells [6]): 10%
Gemcitabine (%) of species found in cells (AsPC-1 cells [6]): 84%
Prodrug (%) of species found in cells (AsPC-1 cells [6]): 6%
GI50 (AsPC-1 cells [7]; [11]): 4.3 ± 1.5 mM

Nc1ccn([C@@H]2O[C@H](CO)[C@@H](O)C2(F)F)c(=O)n1 [Gemcitabine, reference compound]
Degradation in SGF [1]: no significant degradation
half-life ([1]; simulated gastric fluid (SGF), pH 1.2): > 120 min
Degradation in SIF [2]: no significant degradation
half-life ([2]; simulated intestinal fluid (SIF), pH 6.5): > 120 min
Degradation in pH 7.4 phosphate buffer ([3]; pH 7.4): no significant degradation
half-life ([3]; phosphate buffer, pH 7.4): > 120 min
half-life ([4]; human, Caco-2, pH 7.4): 105 ± 6.1 min
half-life (Microsomal stability; human, human liver microsomes, pH 7.4): 45.3 ± 3.3 min
Resistance against thymidine phosphorylase (words) (Thymidine phosphorylase): rapidly cleaved
Resistance against thymidine phosphorylase (words) (Thymidine phosphorylase; listed as gemcitabine): did not display the resistance
half-life (Thymidine phosphorylase; thymidine phosphorylase, pH 7.4): 6 ± 1.8 min
half-life ([5]; human, AsPC-1 cell homogenates, pH 7.4): 33.7 ± 14.5 min
Difference in uptake amount with and without 10 mM Gly-Pro (Caco-2 cells; Caco-2 cells): did not exhibit the difference
Gemcitabine (%) of species found in cells (Caco-2 cells): 50%
Gemcitabine (%) of species found in cells (AsPC-1 cells [6]): 90%
Papp at 2 h, 0.1 mM [9]: 1 ± 0.2 ×10⁻⁶ cm/s
Difference in membrane permeability with and without 10 mM Gly-Pro (Caco-2 monolayer; Caco-2 monolayers): did not exhibit the difference
Species detected in the basolateral receiver compartment (Caco-2 monolayer; following transport across Caco-2 monolayers): only cytosine
GI50 (AsPC-1 cells [7]; Homo sapiens, ASPC1, pH 6, read-out: GI50 AsPC-1): 10.2 ± 1.6 mM
Papp at 90 min, 100 μM [10]: 2 ×10⁻⁶ cm/s
Peff, mouse perfusion (mouse jejunum; mouse jejunum, 100 μM, pH 6.0): 2.0 ± 0.2 ×10^−5 cm/s
